Source: publication PMC9187044 (Environmental Toxicology and Chemistry, 2021)
“Also recorded” adds a separate entry of the source. Like-named read-outs stand apart in the source and are kept apart here.

Legend:
[1] = human liver microsomes; ref Seguin et al., 2019; cited from earlier work
[2] = Rainbow trout liver S9 substrate depletion assay; format: in vitro ADME, rainbow trout (Oncorhynchus mykiss); settings: for Depletion / biotransformation in RT-S9 assay (in words): active RT-S9, tested individually, up to 2 h
[3] = In vitro half-life with human liver microsomes; format: in vitro ADME
[4] = Baseline equilibrium BCF predicted from DMLW and phospholipid content; design: species or system fish; settings: fML of 1%
[5] = ref Chen et al., 2016, cited from earlier work; for CLint,in vivo: RT-S9
[6] = RT-S9 substrate depletion assay, cationic surfactants tested as mixtures of six; format: in vitro ADME, rainbow trout (Oncorhynchus mykiss); settings: for Clearance rate in mixture compared with single-compound assay (in words): Mixture 1; for CLint,in vivo lower in mixture than tested individually: Mixture 2
[7] = 14C-labeled, 1.1 × 10^6 cells/ml, by 2.5 h; ref Bernhard et al., 2006; cited from earlier work
[8] = N-demethylation metabolite formation in RT-S9 assay; format: in vitro ADME, rainbow trout (Oncorhynchus mykiss); settings: for 1° alkylamine product present at last time point as % of removed parent: 120 min; for Time of peak concentration of 2° alkylamine metabolite: 2-h RT-S9 assay
How it was run: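 Trout liver S9 (2 mg/ml protein) with 2 mM NADPH, 2 mM UDPGA, 0.1 mM PAPS, 5 mM GSH and alamethicin, pH 7.8, 11 °C; substrate starts at about 1.0 µM. Sampled at 0, 20, 40, 60, 90 and 120 min and quenched in ice-cold acetonitrile. N-demethylated products scanned by LC–MS/MS and quantified against external standards. Metabolite mass divided by parent mass removed at the same time point.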

[9] = Cofactor-limited depletion of T12 in RT-S9 assay; format: in vitro ADME, rainbow trout (Oncorhynchus mykiss)
How it was run: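 Pooled liver S9 from five trout, 2 mg/ml protein, in 100 mM PPBS pH 7.8 with 10 μg/ml alamethicin, at 11 °C; substrate starts at about 1.0 µM. Duplicate six-sample time series over 60 min, either with no added cofactors, NADPH (2 mM) alone, NADPH plus UDPGA (2 mM), GSH (5 mM) or PAPS (0.1 mM), or all cofactors. Parent and N-demethyl product measured by LC–MS/MS.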

CCCCCCCCCC[N+](C)(C)Cc1ccccc1.[Cl-] [BAC10]
In vitro half-life [1]: 1 min

CCCCCCCCCCCC[N+](C)(C)Cc1ccccc1 [BAC12, Benzyldimethyldodecylammonium chloride]
In vitro half-life [1]: 3 min | CLint,in vitro ([2]; RT-S9, present study, tested individually): 0.14 ml h^–1 mg protein^–1 | Depletion / biotransformation in RT-S9 assay (in words) [2]: significant depletion | HLM CLint,in vitro faster than RT-S9 CLint,in vitro ([3]; HLM vs present study RT-S9): approximately 100 times | CLint,in vitro corresponding to HLM half-life ([3]; from half-life of ref Seguin et al., 2019): 13.86 ml h^–1 mg protein^–1

CCCCCCCCCCCCCC[N+](C)(C)Cc1ccccc1.[Cl-] [BAC14, Benzyldimethyltetradecylammonium chloride]
Depletion / biotransformation in RT-S9 assay (in words) [2]: No significant depletion

CCCCCCCCCCCCCCCC[N+](C)(C)Cc1ccccc1 [BAC16]
In vitro half-life [1]: 15 min

CCCCCCCCCC[N+](C)(C)CCCCCCCCCC [DDAC, didecyldimethylammonium chloride]
Factor by which BCFbaseline estimate exceeds empirical BCF or BAF [4]: 420

CCCCCCCCN [P8]
Depletion / biotransformation in RT-S9 (in words) [5]: no significant depletion

CCCCCCCCCN [P9, Nonylamine]
Clearance rate in mixture compared with single-compound assay (in words) [6]: not significantly different

CCCCCCCCCCCCN [P12, Dodecylamine]
Depletion / biotransformation in RT-S9 assay (in words) [2]: No significant depletion | CLint,in vivo [5]: 37 ml h^–1 g liver^–1

CCCCCCCCCCCC(=O)OCCN [P12‐Ac, 2-aminoethyl laurate]
Clearance rate relative to alkylamine analog P12 ([2]; RT-S9 assay): 10 times higher

CCCCCCCCCCCCCN [P13, Tridecylamine]
Factor by which BCFbaseline estimate exceeds empirical BCF or BAF [4]: 10 | Predicted BCFbaseline [4]: 14,000 L kg^–1

CCCCCCCCCCCCCCN [P14, Tetradecylamine]
Depletion / biotransformation in RT-S9 assay (in words) [2]: No significant depletion

CCCCCCCCCCCCCCCCN [P16, Hexadecylamine]
Depletion / biotransformation in RT-S9 assay (in words) [2]: No significant depletion; also recorded: no detectable biotransformation | Factor by which BCFbaseline estimate exceeds empirical BCF or BAF [4]: 70 | Concentration remaining, % of starting value [7]: 56.0 ± 1.3%

CCCCCCCC[N+](C)(C)C.[Cl-] [Q8]
Depletion / biotransformation in RT-S9 (in words) [5]: identical result

CCCCCCCCCC[N+](C)(C)C.[Br-] [Q10, N,N,N-Trimethyldecylammonium bromide]
Depletion / biotransformation in RT-S9 assay (in words) [2]: no significant biotransformation

CCCCCCCCCCCC[N+](C)(C)C.[Cl-] [Q12]
Depletion / biotransformation in RT-S9 (in words) [5]: identical result

CCCCCCCCCCCCCC[N+](C)(C)C.[Cl-] [Q14, N,N,N-Trimethyltetradecylammonium chloride]
Depletion / biotransformation in RT-S9 assay (in words) [2]: no significant biotransformation | Factor by which BCFbaseline estimate exceeds empirical BCF or BAF [4]: 33

CCCCCCCCCCCCCCCC[N+](C)(C)C.[Cl-] [Q16, N,N,N-Trimethylhexadecylammonium chloride]
Depletion / biotransformation in RT-S9 assay (in words) [2]: no significant biotransformation

CCCCCCCCNC [S8]
Depletion / biotransformation in RT-S9 (in words) [5]: negligible depletion

CCCCCCCCCCNC [S10, N-Methyldecylamine]
1° alkylamine product present at last time point as % of removed parent [8]: 10%

CCCCCCCCCCCCNC [S12, N-Methyldodecylamine]
CLint,in vivo lower in mixture than tested individually [6]: 50% | 1° alkylamine product present at last time point as % of removed parent [8]: 25% | CLint,in vivo [5]: 162 ml h^–1 g liver^–1

CCCCCCCCCCCCCCCCNC [S16, N-Methylhexadecylamine]
CLint,in vivo lower in mixture than tested individually [6]: 70% | Factor by which BCFbaseline estimate exceeds empirical BCF or BAF [4]: 49 | 1° alkylamine product present at last time point as % of removed parent [8]: 55%

CCCCCCCCN(C)C [T8, N,N-Dimethyloctylamine]
CLint,in vivo [5]: 184 ml h^–1 g liver^–1

CCCCCCCCCN(C)C [T9, N,N-Dimethylnonylamine]
CLint,in vivo lower in mixture than tested individually [6]: 43% | Depletion / biotransformation in RT-S9 assay (in words) [2]: reduced below the limit of quantitation

CCCCCCCCCCN(C)C [T10, N,N-Dimethyldecylamine]
Clearance rate in mixture compared with single-compound assay (in words) [6]: not significantly different | Depletion / biotransformation in RT-S9 assay (in words) [2]: reduced below the limit of quantitation | Time of peak concentration of 2° alkylamine metabolite [8]: 20 min

CCCCCCCCCCCCN(C)C [T12, N,N-Dimethyldodecylamine]
Depletion / biotransformation in RT-S9 assay (in words) [2]: reduced below the limit of quantitation | CLint,in vivo ([9]; RT-S9 with only NADPH added): 224 ml h^–1 g liver^–1 | Clearance (in words) ([9]; UDPGA or GSH in combination with NADPH, vs NADPH only): did not result in increased clearance | Depletion (in words) ([9]; active RT-S9, no added cofactors): no significant depletion | CLint,in vivo [5]: 472 ml h^–1 g liver^–1

CCCCCCCCCCCCCN(C)C [T13, N,N-Dimethyltridecylamine]
Clearance rate in mixture compared with single-compound assay (in words) [6]: not significantly different

CCCCCCCCCCCCCCN(C)C [T14, N,N-Dimethyltetradecylamine]
Factor by which BCFbaseline estimate exceeds empirical BCF or BAF [4]: 3.1

CCCCCCCCCCCCCCCCN(C)C [T16, N,N-Dimethylhexadecylamine]
Factor by which BCFbaseline estimate exceeds empirical BCF or BAF [4]: 42 | Time of peak concentration of 2° alkylamine metabolite [8]: 120 min

CCCCCCCCCCCCCCCCCCN(C)C [T18, N,N‐dimethyloctadecylamine]
Factor by which BCFbaseline estimate exceeds empirical BCF or BAF [4]: 128
